# Screens deposited in PubChem BioAssay by Sanford-Burnham Center for Chemical Genomics.
# STEP inh: STEP (human) phosphatase inhibition | recombinant STEP, OMFP fluorogenic substrate, fluorescence | actives 0.25% (n = 360,000) | AID 588621 | P54829 | inhibition, % at 20 µM;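 active = inhibition at 20 µM, scaled per plate between control wells, above about 37%, limit read from the data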;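 note: 0% = DMSO with enzyme and substrate and 100% = substrate only without enzyme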
#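 Assay system: isolated STEP enzyme / Timing: 20 min at room temperature, dark / Doses: 20 µM, 1% DMSO / Technique: fluorescence intensity, excitation 480 nm, emission 540 nm / Reagent: fluorogenic phosphatase substrate OMFP at 25 µM final / Measure: percent inhibition scaled to no-enzyme and uninhibited-enzyme controls, plate-pattern corrected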
# DNMT1 inh: inhibitors of human DNMT1. DNMT1 molecular beacon, Hinp1I cleavage, fluorescence. inhibition (reported as % activation of signal), % at 10 µM. P26358. actives 0.83% (n = 360,000); in the data active = inhibition above about 50%
# Scp-1 inhibitor: blocks human Scp-1 phosphatase activity. Q9GZU7. inhibition, % at 20 µM. actives 0.88% (n = 340,000). Recombinant Scp1, phosphopeptide, malachite green phosphate absorbance;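 active = inhibition above about 50% at 20 µM, limit read from the data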;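 note: plate controls were DMSO wells with enzyme for no effect and wells lacking enzyme for full effect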
# Target sequence (Q9GZU7 76-261 limits assumed): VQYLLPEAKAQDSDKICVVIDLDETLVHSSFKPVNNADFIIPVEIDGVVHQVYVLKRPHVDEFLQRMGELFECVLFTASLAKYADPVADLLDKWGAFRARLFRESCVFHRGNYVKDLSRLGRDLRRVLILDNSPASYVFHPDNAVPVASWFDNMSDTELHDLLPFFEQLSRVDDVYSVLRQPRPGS
#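 Incubation: 45 min enzyme reaction at room temperature / System: truncated SCP-1 phosphatase (76-261aa) / Reagent: Phospho 17-mer peptide substrate / Buffer or medium: Acidic Tris acetate buffer with magnesium and detergent / Signal: absorbance at 630 nm / Doses: one concentration, 20 µM, with 1.0% DMSO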
# LMPTP block: blocks human LMPTP phosphatase; P24666; recombinant LMPTP-A, OMFP fluorogenic substrate, fluorescence intensity; inhibition, % at 20 µM; actives 0.22% (n = 360,000);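 active = compounds that cut the enzyme signal by at least half of the control window in the single-dose screen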;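 note: plate controls were DMSO wells with enzyme plus substrate for no effect and substrate without enzyme for full effect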
# Target sequence (P24666 whole entry, looked up): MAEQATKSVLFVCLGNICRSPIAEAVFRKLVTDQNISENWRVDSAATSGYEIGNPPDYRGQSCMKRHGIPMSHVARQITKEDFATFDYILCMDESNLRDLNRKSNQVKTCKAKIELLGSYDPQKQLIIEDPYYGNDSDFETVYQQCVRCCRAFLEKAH
#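 Test system: LMPTP-A, protein tyrosine phosphatase of low molecular weight; Input: 0.625 nM enzyme; Incubation: 50 min dark incubation at room temperature; Signal: endpoint fluorescence intensity from OMFP dephosphorylation; Read-out basis: % inhibition versus control wells.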
# Rpn11 inh: inhibitors of human proteasome Rpn11; O00487; human 26S proteasome, Ub4-pepOG fluorescence polarization; 20S core pre-blocked with epoxomicin; inhibition, % at 20 µM; actives 0.59% (n = 360,000);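 active = inhibition at 20 µM, scaled to each plate's controls, above about 33%, limit read from the data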
# Target sequence (O00487 whole entry, looked up): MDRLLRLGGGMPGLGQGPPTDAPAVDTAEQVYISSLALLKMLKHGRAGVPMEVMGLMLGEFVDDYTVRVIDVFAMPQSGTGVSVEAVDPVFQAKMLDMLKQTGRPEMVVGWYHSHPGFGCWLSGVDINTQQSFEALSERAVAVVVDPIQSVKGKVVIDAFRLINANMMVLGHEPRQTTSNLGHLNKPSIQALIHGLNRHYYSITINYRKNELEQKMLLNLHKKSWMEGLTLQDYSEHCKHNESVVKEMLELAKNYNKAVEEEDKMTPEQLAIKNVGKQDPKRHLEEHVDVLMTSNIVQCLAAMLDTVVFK
# Scp-1 conf: Scp-1 (human) inhibition, single-dose confirmed; inhibition, % at 20 µM; shares compounds with Scp-1 inhibitor; actives 61% (n = 2,500); recombinant SCP-1 catalytic domain, phosphate release, malachite green absorbance; AID 540281;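 note: plate controls were DMSO with enzyme for no effect and buffer wells lacking enzyme for full effect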
# MG interference: interferes with malachite green readout, flagging false Scp-1 hits; apparent inhibition (interference), % at 20 µM; Colorimetric interference counterscreen, malachite green absorbance 630 nm; AID 540313; shares compounds with Scp-1 inhibitor; 2,500 tested, under 10 active;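 note: compounds added after enzyme reaction finished so only phosphate colour detection is probed; plate controls were DMSO wells with completed Scp-1 reaction for no effect and substrate wells lacking enzyme for full effect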
# Scp-1 Tm shift: binds human Scp-1, shifting its melting temperature; shares compounds with Scp-1 inhibitor; Recombinant SCP1, Sypro Orange thermal shift Tm; thermal shift relative to vanadate control, % at 40 µM; actives 25% (n = 1,500);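 active = substances whose mean melting-temperature shift, as a percentage of the reference inhibitor's shift, reaches about 5.3%, limit read from the data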;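 note: 0% = Tm of DMSO wells and 100% = Tm with sodium orthovanadate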
# DNMT1 interf DR: beacon fluorescence artifact, dose response counter-screen; shares compounds with DNMT1 inh; 200 tested, under 10 active; molecular beacon fluorescence, spectral interference counter-screen; IC50, µM; AID 602382; call rule not given here
# DNMT1 inh conf: confirmation of human DNMT1 inhibitors. DNMT1 molecular beacon HinP1I cleavage, fluorescence. inhibition, % at 10 µM. shares compounds with DNMT1 inh. actives 8% (n = 2,300);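 active = average inhibition of at least 30% in the single-concentration confirmation test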
# Beacon interf: counter-screen for DNMT1 inhibitors: spectral interference; shares compounds with DNMT1 inh; DNMT1 molecular beacon spectral interference counterscreen, fluorescence 485/520; activation (fluorescence interference), % at 10 µM; actives 1% (n = 2,300); AID 602387;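 active = activation of at least 30% at 10 µM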;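 note: DNMT1 catalytic domain with a HinP1I cleavage step and a FAM/dabcyl DNA beacon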
# * marks the source's active call; other numbers are inactive results; nt = no result shown. A selection: hits, their analogues and other compounds. The true share with any hit is near 2%.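 Rule for the calls, unless noted: active = inhibition of at least 30% at 20 µM; inactive = the rest.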
SMILES,STEP inh,DNMT1 inh,Scp-1 inhibitor,LMPTP block,Rpn11 inh,Scp-1 conf,MG interference,Scp-1 Tm shift,DNMT1 inh conf,Beacon interf,others
O=C1NC(=S)NC1=Cc1ccco1,8.7,53.2*,58.8*,13.5,-29.1,54.1*,-3.8,2.3,5.1,1.6,
O=C1CC(=O)NC(SCC(=O)Nc2ccccc2[N+](=O)[O-])=N1,21.3,64.2*,76.6*,6.6,18.9,66.6*,-12.3,13.1*,32.9*,2.7,DNMT1 interf DR=>99
CNc1c(NS(=O)(=O)c2cc(OC)ccc2OC)c(=O)oc2ccccc12,0.9,3.8,1.6,0.5,-1.1,nt,nt,nt,nt,nt,
COc1cc(NC(=O)c2ccccc2)c(OC)cc1NC(=O)Cc1cccs1,2.2,72.6*,71.4*,23.7,7.0,65.7*,-15.9,8.0*,3.8,-7.0,
Cc1ncc(CN2CCC(n3nccc3NC(=O)c3ccccc3)CC2)s1,1.9,-0.4,-7.8,1.6,1.8,nt,nt,nt,nt,nt,
CSC1=N/C(=C\c2ccc(Br)o2)C(=O)S1,23.2,100.5*,83.7*,23.6,19.5,53.5*,-22.2,4.7,-1.8,0.2,
Cc1ccnc(NS(=O)(=O)c2ccc(NC(=O)Cc3cccs3)cc2)n1,0.7,89.5*,59.9*,14.4,33.4,73.3*,-5.4,6.8*,22.1,-3.4,DNMT1 interf DR=>99
CCCCCCn1c(=O)n2n(c1=O)C[C@]1(OC(=O)NCc3ccco3)CN(S(=O)(=O)c3ccc(C)cc3)C[C@]1(O)C2,0.4,3.6,nt,2.3,5.3,nt,nt,nt,nt,nt,
COc1ccc(-c2cc(C(=O)N(C)CC(=O)Nc3cccc(F)c3)c3ccccc3n2)cc1,-3.0,-5.2,-0.1,2.3,4.3,nt,nt,nt,nt,nt,
CN(CC(=O)Nc1ccc(F)cc1)C(=O)c1cc(-c2ccco2)nc2ccccc12,2.6,84.2*,70.4*,28.4,8.0,62.0*,-13.1,8.9*,9.0,3.5,
CC(C)c1ccc(N(CCc2ccccn2)C(=O)C(C)(C)C)cc1,-1.6,-0.7,-3.3,1.3,-8.9,nt,nt,nt,nt,nt,
Cc1ccc(NC(=O)CN(C)C(=O)c2cc(-c3ccco3)nc3ccccc23)cc1,4.5,75.3*,75.7*,25.2,16.3,67.8*,-12.6,6.2*,11.2,4.6,
COC(=O)c1cc(NC(=O)Cc2cccs2)cc(C(=O)OC)c1,21.1,57.8*,75.7*,47.5,12.6,64.8*,-17.8,6.3*,6.6,-1.7,
O=C(CSc1nc(C2CC2)nc2sc3c(c12)CCCC3)NCc1ccco1,-1.7,13.9,-0.4,-1.5,-3.5,nt,nt,nt,nt,nt,
CCN(CC(=O)Nc1ccc(NC(C)=O)cc1)C(=O)c1cccnc1Sc1ccc(C)c(C)c1,2.3,-1.4,1.8,-2.2,0.6,nt,nt,nt,nt,nt,
COc1cccc(NC(=O)CN(C)C(=O)c2cc(-c3ccco3)nc3ccccc23)c1,4.4,54.6*,64.3*,12.4,-2.1,60.8*,-12.3,5.3*,2.6,0.3,
C=CCn1c(N)cc(=O)nc1SC(C)C(=O)Nc1cccc2ccccc12 (stereo unspecified),0.7,-5.0,-17.6,-0.2,1.3,-19.4,-18.6,nt,nt,nt,
O=C(CNS(=O)(=O)c1ccc(Br)cc1Cl)OCC(=O)N1CCCC1=O,-0.7,4.6,2.8,-1.8,-2.2,-11.1,-13.7,nt,nt,nt,
CCCn1c(=O)c2sccc2n2c(CCCC(=O)NCc3ccco3)nnc12,17.4,77.3*,69.5*,1.5,-13.1,53.8*,-9.0,-5.0,1.2,2.3,
CCOC(=O)C1=C(COC(=O)COc2ccc(C#N)cc2)NC(=O)NC1C (stereo unspecified),-0.8,1.5,-2.4,0.1,-0.6,nt,nt,nt,nt,nt,
COc1ccc(N=C2NC(=O)/C(=C\c3ccco3)S2)cc1,6.3,70.2*,88.5*,40.1,-18.7,51.9*,-12.3,1.7,8.3,29.8,
CSc1n[nH]c(NCc2ccc(Cl)cc2)n1,0.4,2.0,-6.8,-1.0,-3.3,nt,nt,nt,nt,nt,
Cc1ccc(-n2nc(-c3ccco3)cc2C(=O)O)cc1,24.5,156.3*,66.0*,8.9,24.7,58.4*,-15.9,7.0*,15.5,-1.1,
Cc1cc(C(=O)O)ccc1-c1ccc(/C=C2\NC(=O)N(Cc3ccc(F)cc3)C2=O)o1,9.1,64.0*,72.6*,9.1,-8.3,65.1*,-6.2,9.4*,20.3,-0.3,
CN(CCOC(=O)/C=C/c1ccco1)Cc1ccccc1,3.0,78.0*,65.6*,0.3,-9.7,52.9*,-8.2,1.2,9.0,-2.9,
SMILES,STEP inh,DNMT1 inh,Scp-1 inhibitor,LMPTP block,Rpn11 inh,Scp-1 conf,MG interference,Scp-1 Tm shift,DNMT1 inh conf,Beacon interf,others
O=C(Cc1cccs1)Nc1ccc(S(=O)(=O)N2CCCCC2)cc1,3.7,57.4*,89.4*,17.6,1.2,64.2*,-19.7,6.6*,8.1,4.1,
O=C(O)c1cc(-c2ccco2)nc2cc3ccccc3cc12,31.1,75.6*,91.1*,1.1,32.0,33.9*,-15.3,3.6,1.8,4.8,
CC(C)c1ccc(C(=O)COC(=O)C(O)c2ccccc2)cc1 (stereo unspecified),0.7,1.6,-21.0,-0.5,-3.0,nt,nt,nt,nt,nt,
Cc1cc(/C=C(/C#N)c2nc3ccccc3[nH]2)c(C)n1-c1cc(C(=O)O)cc(C(=O)O)c1,24.4,76.6*,58.6*,2.6,20.5,52.9*,-8.2,4.2,7.9,-2.5,
Cc1ccc([N+](=O)[O-])cc1NC(=O)Cc1cccs1,0.3,80.7*,66.6*,26.0,-14.0,60.5*,-21.9,5.9*,8.0,2.0,
O=C1CCC(=O)c2ccc3c4c(ccc1c24)CC3,2.6,24.7,-1.0,6.8,-17.1,nt,nt,nt,nt,nt,
CC(=O)c1ccc(S(=O)(=O)NCCCC(=O)N(C)Cc2ccc3c(c2)OCO3)cc1,-3.1,0.5,-5.7,-0.6,4.5,nt,nt,nt,nt,nt,
Oc1ccc(C[C@H]2CNC(=S)N2CC2CCCN2C[C@H](Cc2ccc(O)cc2)N2C[C@H](Cc3ccc(O)cc3)N(CC3CCCCC3)C2=S)cc1 (stereo partly specified),2.5,-40.7,32.9,5.3,8.1,nt,nt,nt,nt,nt,
